Tests used:
[1] = system: GFP reporter in OSCs; assay: Tethering reporter assay, λN-boxB recruitment to nascent RNA; format: cell-based, Drosophila; conditions: GFP by FACS, 2500 cells per experiment, normalized to control
In short: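 OSCs carrying a GFP reporter were nucleofected with λN-tagged protein plasmids (kit V, program T-029, six Mio. cells per transfection). Fold repression was derived from FACS GFP intensity relative to control, as mean ± SD of three biological replicates. For RNAi combinations, siRNA was given, then siRNA plus tethering plasmid 2 d later, with read-out 5 d after siRNA and 3 d after plasmid. Fusion expression was checked by western blot (Atp5a loading control).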

[2] = system: GFP reporter in OSCs; conditions: tethering to nascent RNA; ref Batki et al. 2019; cited from earlier work
[3] = system: GFP-Ctp; assay: Coimmunoprecipitation with Ctp; format: binding, Drosophila; conditions: western blot, Panx: S2 cells, GFP-Ctp and FLAG-Panx
In short: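 Lysates from S2 cells transfected with FLAG-Panx variant plasmids and GFP-Ctp were immunoprecipitated via GFP-Ctp. Input, unbound and immunoprecipitate fractions were analysed by western blot, with immunoprecipitate lanes loaded at 4× relative amount.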

B1: Ctp: dynein light chain protein Cut up, Drosophila ortholog of LC8; λN fusion in tethering assay (protein)
chain: MSDRKAVIKNADMSEEMQQDAVDCATQALEKYNIEKDIAAYIKKEFDKKYNPTWHCIVGRNFGSYVTHETRHFIYFYLGQVAILLFKSG
cotranscriptional silencing (λN tethering) [1]: similarly strong repression

B2: Panx: Panoramix, SFiNX subunit (protein)
chain: MEAPMKLEVKVENYVECGINEDEATPLREGTGETPPHAFACGVPMSGSGWCSDPEDGNLVHHSATPTSDEHLQPSLDTIEPKMEPKIKEDADNAMLDSLLADPFENNSPATLQTPADVKPNAMLDSVEQGSRSCELLPSEFSKRENLDDMDLFSLKAAKTLVPDEQQSFPQNDTPIDDPEAADLIAQKREILKMLEMTAENRKVKHKKKKHKKERSHRSNKHQEESRKRNHSNSSSDEGADDKNQFDCDYRGHKKYKNRRGSASSQNESSKERKLRDTELDYVPVRPDEHFIRPIKFSNLIERRPPQVEFNTVNLSKADKRSLAVARAELVLEQIQQKANKEEPPEFHMVDTICKLPVNESFRNQDCFENPSPICNNMNVVYKFNSTPGTRIDLSKWGLETVPEATKRLLRLLGIDVARLKELQSTVKPSQRILKLKKEQLEQGLAPTEEQETATLYKNAATQTERRTATRDAGTQVRLESKLNGAFWQNPHFDPMNLTQHQSNVMLALQEIYQTLPSATMAVKLSRALAPALAIIKGRQP
fold reporter silencing (λN tethering) [2]: ~20 fold

B3: C-terminal portion of Panx (amino acids 447–541): Panx fragment including the two predicted Ctp binding sites (protein, UniProt Q9W2H9 447-541, looked up, fragment)
chain: PTEEQETATLYKNAATQTERRTATRDAGTQVRLESKLNGAFWQNPHFDPMNLTQHQSNVMLALQEIYQTLPSATMAVKLSRALAPALAIIKGRQP
interaction with Ctp (co-IP) [3]: interacted with Ctp
